Test results taken from PubChem BioAssay AID463111 (Johns Hopkins Ion Channel Center, 2010).
In all, about 310,000 compounds went through this assay and about 2,800 (0.9%) were called active.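 How the source made its calls: active means B-score of the integrated calcium signal more than 4 SD below the library mean, with starting fluorescence not abnormally high; inactive means the rest.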 For the sample, actives were picked, then their nearest neighbours and some compounds at random.

Assay: RGS4 potentiators or activators, primary screen, cell-based, HEK293 M3R inducible RGS4, calcium flux (AID 463111);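 on B-score: negative B-score means reduced calcium response which marks RGS4 activation or potentiation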
Details: HEK293 M3R/inducible RGS4, carbachol calcium flux Fluo4, at 10 µM; active compounds read low
Summary of the method: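 Detection: kinetic calcium fluorescence imaging with Fluo4-AM dye, 2 µM / Material: HEK293 cells with stable M3R and inducible RGS4 / Schedule: recording 10 s baseline at 1 Hz, 100 s post-agonist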
For `COc1ccc(-c2csc3ncnc(Oc4ccc5c(C)cc(=O)oc5c4)c23)cc1`, the B-score was “inactive”.
With `Cc1cc(C)cc(C(=O)N2CCN=C2SCc2ccc([N+](=O)[O-])cc2)c1` the B-score was -8.97 (active).
In the case of `CCn1ccnc1CN1CCCC(C(=O)c2ccc3c4c(cccc24)CC3)C1` (centres undefined), the B-score was “inactive”.
With `CCCn1c(SCC(=O)c2ccc3c(c2)OCCO3)nnc1C(C)C` the B-score was “inactive”.
For `O=C(O)c1ccc(Cn2c(=S)[nH]c3cc(Cl)ccc3c2=O)cc1`, the B-score was “inactive”.
With `CNS(=O)(=O)c1cccc(C(=O)NCC2CCCCC2)c1` the B-score was “inactive”.
In the case of `CCC(CC)COC(=O)C1=C(C)NC(=O)NC1c1ccc([N+](=O)[O-])cc1` (centres undefined), the B-score was “inactive”.
In the case of `COc1ccc(NC(=O)CCS(=O)(=O)c2cc3c(cc2Cl)NC(=O)CO3)cc1OC`, the B-score was “inactive”.
In the case of `COc1ccc(/C(C)=N\NC(=O)c2ccc(-c3ccccc3)cc2)c(F)c1`, the B-score was “inactive”.
With `O=C(NC(=O)c1cc(OCC(F)(F)F)ccc1OCC(F)(F)F)Nc1ccccc1` the B-score was “inactive”.
In the case of `Cn1cnnc1Sc1ccc(CN2CCN(C3CCCC3)C(CCO)C2)o1` (centres undefined), the B-score was “inactive”.
With `Cn1c2ccccc2c2c(C(=O)N3CCN(c4ccc(F)cc4)CC3)cn(C3CCCC3)c(=O)c21` the B-score was -7.18 (active).
For `COc1ccc(N(CC(=O)Nc2cc(OC)ccc2OC)S(=O)(=O)c2c(C)noc2C)cc1`, the B-score was “inactive”.
For `CN(C)C(=O)c1nc2ccc(Cl)cn2c1CNCc1cccc(OC(F)(F)F)c1`, the B-score was “inactive”.
With `CCOC(=O)c1csc(NC(=O)c2ccc(S(=O)(=O)N3CCCC3)cc2)n1` the B-score was “inactive”.
For `CCC1=Nc2cc(C(=O)NCCN3CCCC3)ccc2Sc2ccc(C)cc21`, the B-score was “inactive”.
In the case of `Cc1cccc(C)c1NC(=O)CNC(=O)c1c(C)nn(-c2ccccc2)c1C`, the B-score was “inactive”.
For `CC(=O)N1CCN(c2ccccc2NC(=S)NC(=O)c2cc3ccccc3o2)CC1`, the B-score was -6.98 (active).
For `COc1cccc(NC(=O)CN2CCN(c3nc(-c4cccc(OC)c4)cs3)CC2)c1`, the B-score was “inactive”.
In the case of `COc1cc(C2OC(c3cc(OC)c(OC)c(OC)c3)C(C)C2C)cc(OC)c1OC` (centres undefined), the B-score was “inactive”.
For `Cn1nccc1NC(=O)CC(CC(=O)O)c1ccccc1` (centres undefined), the B-score was “inactive”.
With `CC(CC(=O)N1CCN(S(=O)(=O)c2ccccc2)CC1)n1cncn1` (centres undefined) the B-score was “inactive”.
In the case of `CCC(C)c1ccc(NC(=S)NCc2ccccn2)cc1` (centres undefined), the B-score was “inactive”.
For `COc1ccc2c(c1)C(NS(=O)(=O)OCC(Cl)(Cl)Cl)CCC2` (centres undefined), the B-score was “inactive”.
In the case of `COC(=O)c1sc(-c2ccc(C(C)(C)C)cc2)cc1NC(=O)/C=C/C(=O)O`, the B-score was -8.52 (active).
For `CCn1c(SC)nc(O)c(C(c2ccc(OC)c(O)c2)c2c(O)nc(SC)n(CC)c2=O)c1=O`, the B-score was “inactive”.
In the case of `O=C(NCC1CCCO1)c1cc2c([nH]c3ccccc32)c(-c2ccc(F)cc2)n1` (centres undefined), the B-score was -11.5 (active).
With `COC(=O)c1ccccc1Sc1c(/C=N/OCc2ccc(Cl)cc2)c(C(F)(F)F)nn1C` the B-score was -7.48 (active).
With `Cc1cc(/C=C2/C(=N)N3C(=NC2=O)SN=C3S(C)(=O)=O)c(C)n1-c1ccccc1` the B-score was “inactive”.
In the case of `Oc1oc(-c2ccccc2Br)nc1/C=N/c1ccccn1`, the B-score was “inactive”.
In the case of `Cc1ccc(-n2[nH]c(C)c(/C=N/N3C(=O)c4cccc5cccc(c45)C3=O)c2=O)cc1`, the B-score was -9.28 (active).
For `CC1CN(/C=C/C(=O)C(F)(F)F)CC(C)O1` (centres undefined), the B-score was “inactive”.
In the case of `CC(C)c1ccc(NC(=O)Cn2ncc3ccccc32)cc1`, the B-score was “inactive”.
For `O=C(O)CSc1c2c(nc3cc(C(=O)Nc4cccc(C(F)(F)F)c4)ccc13)CCCC2`, the B-score was “inactive”.
For `Clc1ccc(COn2c(-c3ccc(Cl)cc3Cl)nc3ncccc32)cc1`, the B-score was -8.26 (active).
For `CC(C)Cn1c(CCC(=O)O)ccc1-c1cccs1`, the B-score was -7.21 (active).
With `COc1cccc(NC(=O)N2C3CCCC2CC(NC(C)=O)C3)c1` (centres undefined) the B-score was “inactive”.
For `Cc1ccc(NC(=O)COc2coc(CN3CCc4ccccc4C3)cc2=O)cc1Cl`, the B-score was “inactive”.
For `CCCN(CCC)c1nc2c(C)cccn2c(=O)c1/C=C1/SC(=S)N(Cc2ccco2)C1=O`, the B-score was “inactive”.
With `c1ccc(-c2cc3c(NCC4COc5ccccc5O4)ncnc3s2)cc1` (centres undefined) the B-score was “inactive”.
With `CN(CC1CCCO1)S(=O)(=O)c1ccc(C(=O)Nc2ccc([N+](=O)[O-])cc2)cc1` (centres undefined) the B-score was “inactive”.
In the case of `COc1ccc(NS(=O)(=O)c2ccc(N3CCN(CCO)CC3)c([N+](=O)[O-])c2)cc1`, the B-score was “inactive”.
For `C=CCNC(=O)c1ccccc1SCc1c(C)noc1C`, the B-score was “inactive”.
For `CC1=C(C(=O)N(C)C)C(c2ccccc2OC(F)F)NC(=O)N1` (centres undefined), the B-score was “inactive”.
In the case of `O=C(CCC1CCN(C(=O)c2cccc(Cl)c2F)CC1)Nc1ccccc1`, the B-score was “inactive”.
For `FC(F)(F)c1cnc(Oc2ccccc2-c2nnc(-c3ccc(Cl)cc3)o2)c(Cl)c1`, the B-score was “inactive”.
With `CCCCOc1ccc(C(C)(O)CCN2CCOCC2)cc1` (centres undefined) the B-score was “inactive”.
With `COc1cccc(CNC(=O)CCC2CCCN(C(=O)c3ccc(F)c(Cl)c3)C2)c1` (centres undefined) the B-score was “inactive”.
In the case of `O=C1Nc2ccc(Br)cc2/C1=N/N=C/C1=C(N2CCOCC2)C(=C\c2ccccc2)/CC1`, the B-score was “inactive”.
In the case of `CCCCN1C(=O)/C(=C2/C=CC=CN2C)SC1=S`, the B-score was -8.69 (active).
In the case of `CC(C)c1ccc(/C=C2\NC(=O)NC2=O)cc1`, the B-score was -8.02 (active).
With `O=C(Oc1ccc([N+](=O)[O-])cc1)c1ccc(Cl)c(S(=O)(=O)N2CCCCC2)c1` the B-score was “inactive”.
With `Nc1nc(NC(=O)/C=C/c2ccc(F)cc2)nn1-c1ccccc1` the B-score was “inactive”.
For `O=C(COC(=O)/C=C/c1ccc(S(=O)(=O)N2CCCCCC2)cc1)NCc1ccccc1Cl`, the B-score was “inactive”.
For `CCSc1nc(=S)n(CC)c(C)c1C(C)=O`, the B-score was “inactive”.
In the case of `CCc1c(C)sc(NC(=O)c2cccs2)c1C(N)=O`, the B-score was “inactive”.
With `CN(Cc1ccccc1F)C(=O)C(Cc1ccccc1)NC(=O)c1ccccc1` (centres undefined) the B-score was -7.13 (active).
With `CCN1CCN(c2ccc([N+](=O)[O-])cc2C(=O)c2ccc(Cl)cc2)CC1` the B-score was -7.47 (active).
In the case of `Cn1nc(C(F)(F)F)c(C(=O)Nc2cccc(C(F)(F)F)c2)c1SCc1ccc(Cl)cc1`, the B-score was -10.4 (active).
In the case of `CN(C)S(=O)(=O)c1cccc(-c2nn(-c3ccccc3)cc2/C=C2\SC(=S)N(CC(=O)O)C2=O)c1`, the B-score was “inactive”.
For `CC(C)C(=O)Nc1cccc(NC(=S)NC(=O)C(c2ccccc2)c2ccccc2)c1`, the B-score was “inactive”.
For `O=C(/C=C/c1ccc(F)cc1)Nc1cccc(S(=O)(=O)Nc2cccc(C(F)(F)F)c2)c1`, the B-score was “inactive”.
With `Cc1ccccc1-c1nc(CS(=O)(=O)CC(=O)N2CCc3ccccc3C2)c(C)o1` the B-score was “inactive”.
In the case of `COc1cccc2sc(N(CCCN(C)C)C(=O)CCS(=O)(=O)c3ccccc3)nc12`, the B-score was “inactive”.
With `CCCCOc1ccc(N(CC(=O)NCC2CCCO2)C(=O)CCC(=O)Nc2cc(C)ccn2)cc1` (centres undefined) the B-score was “inactive”.
With `O=C(CN1CCCCCC1)Nc1ccc(Br)cc1[N+](=O)[O-]` the B-score was “inactive”.
In the case of `CN(C)CCCN(C(=O)c1ccc(S(=O)(=O)N2CCCCCC2)cc1)c1nc2ccc(Br)cc2s1`, the B-score was “inactive”.
With `O=C(NCCN1CCOCC1)c1ccc(/C=C2\Sc3ccccc3N(Cc3ccc(F)cc3)C2=O)cc1` the B-score was “inactive”.
In the case of `O=C(O)CC(SCC(=O)Nc1ccc(Br)cc1)C(=O)O` (centres undefined), the B-score was “inactive”.
In the case of `CCCCOc1ccc(CSC(=N)N)cc1[N+](=O)[O-]`, the B-score was -7.06 (active).
With `O=C(N/N=C/c1cccc(O)c1)c1cc2c(ccc3ccccc32)o1` the B-score was “inactive”.
In the case of `Cc1ccccc1-c1nc(CS(=O)(=O)CC(=O)NC(C)c2ccccc2)c(C)o1` (centres undefined), the B-score was “inactive”.
With `C/C=C(\C)C(=O)N1CC2(CC(c3cccc(NC(=O)CCCCC)c3)=NO2)C[C@@H]1C(N)=O` (some centres undefined) the B-score was “inactive”.
For `O=C(NCCCO)c1cc2c([nH]c3ccccc32)c(-c2ccc(F)cc2)n1`, the B-score was “inactive”.
For `CN(C)c1ccc(/C=C2\NC(=S)N(Cc3ccccc3)C2=O)cc1`, the B-score was -12 (active).
In the case of `Cc1ccc(C)c(N2CCN(C(=O)CCCn3c(=O)c4cccn4c4cccnc43)CC2)c1`, the B-score was -7.65 (active).
For `CC(C)(C)NCCCOc1ccc(Cl)cc1C(C)(C)C`, the B-score was “inactive”.
With `COc1cc(SC#N)ccc1N=Cc1c(C)[nH]n(-c2ccc(C)cc2)c1=O` the B-score was “inactive”.
For `CN(C)c1ccc2c(=O)[nH][nH]c(=O)c2c1`, the B-score was “inactive”.
In the case of `CCN(CC)C(=O)COc1coc(CN2CCN(Cc3ccccc3)CC2)cc1=O`, the B-score was “inactive”.
In the case of `COc1ccccc1N1CCN(c2ncnc3sc(C)c(-c4ccccc4)c23)CC1`, the B-score was “inactive”.
With `Cc1ccc(C(=O)CSc2ccccc2C(=O)O)cc1` the B-score was “inactive”.
With `CCOc1ccccc1NC(=O)C1CCCN(S(=O)(=O)c2ccccc2)C1` (centres undefined) the B-score was “inactive”.
For `CCC(=O)N1CCCc2ccccc21`, the B-score was “inactive”.
For `CN(C)C(CNC(=O)c1cccc(S(=O)(=O)Nc2ccc(Br)cc2)c1)c1ccco1` (centres undefined), the B-score was “inactive”.
For `CCCN(CCc1ccccc1)C1CCc2c(O)cccc2C1` (centres undefined), the B-score was -10.2 (active).
With `O=C(c1ccccc1Oc1ccccc1)N1CCN(c2ccc(F)cc2)CC1` the B-score was “inactive”.
With `Cc1ccc(OCCCn2c(=O)oc3ccccc32)cc1` the B-score was “inactive”.
With `O=C(CSc1ncccn1)N1CCCC1` the B-score was “inactive”.
With `Cc1ccc(-c2nn(-c3ccccc3)cc2/C=C2\SC(=S)N(CCCCCC(=O)O)C2=O)o1` the B-score was -7.93 (active).
For `N[C@@H](Cc1ccccc1)C(=O)N1CCOCC1`, the B-score was “inactive”.
For `Cc1cc(NC(=O)CCN2CCN(Cc3ccccc3)CC2)ccc1Br`, the B-score was “inactive”.
For `C[C@@H](C(=O)N1CCNCC1)n1cc(CCC(=O)O)nn1`, the B-score was “inactive”.
For `CCOC(=O)c1c(NC(=S)Nc2ccccc2)sc2c1CCN(C)C2`, the B-score was “inactive”.
With `CCOc1ccc(NC(=O)COc2ccc(S(=O)(=O)N3CCCC3)cc2)cc1` the B-score was “inactive”.
For `N#Cc1ccc(/C=C2\CCn3c2nc2cc(C(=O)O)ccc2c3=O)cc1`, the B-score was “inactive”.
In the case of `N/C(=N\OC(=O)COc1ccc([N+](=O)[O-])cc1)c1ccc(Br)cc1`, the B-score was “inactive”.
For `CCCCCCC(O)(CCN1CCCCC1)c1ccccc1` (centres undefined), the B-score was “inactive”.
In the case of `Nc1cc(N)nc(SCc2ccc(Cl)cc2)n1`, the B-score was “inactive”.
In the case of `Cc1ccc(NS(=O)(=O)c2c(C)[nH]c(C)c2C(=O)N2CCCCC2)c(C)c1`, the B-score was “inactive”.
In the case of `CCC1C=C(c2ccccc2)C=CN=C1N(CC)CC` (centres undefined), the B-score was -10.2 (active).
For `CC(C)=CCCC(C)CN1CCC(n2nccc2NC(=O)c2ccccc2)CC1` (centres undefined), the B-score was “inactive”.
With `CC(C)c1ccccc1OCC(O)CN(CC(O)COc1cccc2ccccc12)C(C)C` (centres undefined) the B-score was -10 (active).
With `O=C(NCCCN1CCOCC1)c1cc2c(s1)CCC2` the B-score was “inactive”.
